Results from ChEMBL document CHEMBL1121991, “4-Aroyl-1,3-dihydro-2H-imidazol-2-ones, a new class of cardiotonic agents” (1982).
“And” between values parts separate entries of the source, which are not always exact repeats. Equal values may be shown once.

Legend:
[1] = system: Canis familiaris; assay: The heart rate was determined after 1.0 mg/kg administration with 20 mg/kg pentobarbital in the dog heart-lung preparation; assay type: functional, Canis lupus familiaris
Procedure, shortened: (§1)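 Heart-lung preparation from mongrel dogs anesthetized with pentobarbital 35 mg/kg iv. Failure was induced by adding pentobarbital 20 mg/kg to the blood reservoir, then test agent 1 mg/kg was added. Force, rate, output, stroke volume, left atrial pressure and stroke work were read 10 min later. Five preparations, means ± SE, analysis of variance.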

[2] = system: Canis familiaris; assay: The cardiac contractile force was determined after 1.0 mg/kg administration with 20 mg/kg pentobarbital in the dog heart-lung preparation; assay type: functional, Canis lupus familiaris; procedure, shortened: as §1
[3] = system: Canis familiaris; assay: The cardiac output was determined after 1.0 mg/kg administration with 20 mg/kg pentobarbital in the dog heart-lung preparation; assay type: functional, Canis lupus familiaris; procedure, shortened: as §1
[4] = system: Canis familiaris; assay: (§2) The change in cardiac output was determined after 10 min of 3.0 ug/kg administration in the dog heart-lung preparation; assay type: functional, Canis lupus familiaris
Procedure, shortened: (§3)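 Dog heart-lung preparation from mongrel dogs of either sex, 11–19 kg, anesthetized with sodium pentobarbital 35 mg/kg iv. Strain gauge arch on the right ventricle; left atrial pressure by atrial cannula transducer; aortic flow by extracorporeal flow meter. Drug was added to the blood reservoir and measured at 10 min, n = 5–8. Change vs control by paired t test.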

[5] = system: Canis familiaris; assay: as §2; assay type: functional, Canis lupus familiaris; procedure, shortened: as §3; remark: listed apart in the source
[6] = system: Canis familiaris; assay: The change in heart rate was determined after 10 min of 0.3 ug/kg administration in the dog heart-lung preparation; assay type: functional, Canis lupus familiaris; procedure, shortened: as §3
[7] = system: Canis familiaris; assay: The change in heart rate was determined after 10 min of 1.0 ug/kg administration in the dog heart-lung preparation; assay type: functional, Canis lupus familiaris; procedure, shortened: as §3
[8] = system: Canis familiaris; assay: The change in heart rate was determined after 10 min of 3.0 ug/kg administration in the dog heart-lung preparation; assay type: functional, Canis lupus familiaris; procedure, shortened: as §3
[9] = system: Canis familiaris; assay: The change in left atrial pressure after 10 min of 0.3 ug/kg administration in the dog heart-lung preparation; assay type: functional, Canis lupus familiaris, Cardiac atrium; procedure, shortened: as §3
[10] = system: Canis familiaris; assay: The change in left atrial pressure was determined after 10 min of 0.3 ug/kg administration in the dog heart-lung preparation; assay type: functional, Canis lupus familiaris, Cardiac atrium; procedure, shortened: as §3
[11] = system: Canis familiaris; assay: The change in left atrial pressure was determined after 10 min of 3.0 ug/kg administration in the dog heart-lung preparation; assay type: functional, Canis lupus familiaris, Cardiac atrium; procedure, shortened: as §3
[12] = system: Canis familiaris; assay: The change in left atrial pressure was determined after 10 min of 3.0 ug/kg administration in the dog heart-lung preparation.; assay type: functional, Canis lupus familiaris, Cardiac atrium; procedure, shortened: as §3
[13] = system: Canis familiaris; assay: The change in cardiac contractile force after 10 min of 3.0 ug/kg administration in the dog heart-lung preparation; assay type: functional, Canis lupus familiaris; procedure, shortened: as §3
[14] = system: Canis familiaris; assay: The change in cardiac contractile force after 1 mg/kg iv administration with 0.5 mg/kg, iv propranolol; assay type: functional, Canis lupus familiaris, Heart
Procedure, shortened: (§4)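 Anesthetized dogs, N = 6 per group, given test agent 1 mg/kg iv or isoproterenol 0.1 μg/kg iv, with or without propranolol 0.5 mg/kg iv pretreatment. Percent change from control was recorded for contractile force (strain gauge arch) and for mean arterial BP. Values are means ± SE, compared by Student's t test.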

[15] = system: Canis familiaris; assay: The change in cardiac contractile force after 1 mg/kg iv administration, activity is expressed as % change.; assay type: functional, Canis lupus familiaris, Heart; procedure, shortened: as §4
[16] = system: Canis familiaris; assay: The change in cardiac contractile force was determined after 10 min of 0.3 ug/kg administration in the dog heart-lung preparation; assay type: functional, Canis lupus familiaris; procedure, shortened: as §3
[17] = system: Canis familiaris; assay: The change in cardiac contractile force was determined after 10 min of 1.0 ug/kg administration in the dog heart-lung preparation; assay type: functional, Canis lupus familiaris; procedure, shortened: as §3
[18] = system: Canis familiaris; assay: The change in cardiac contractile force was determined after 10 min of 3.0 ug/kg administration in the dog heart-lung preparation; assay type: functional, Canis lupus familiaris; procedure, shortened: as §3
[19] = system: Canis familiaris; assay: The left atrial pressure was determined after 1.0 mg/kg administration with 20 mg/kg pentobarbital in the dog heart-lung preparation; assay type: functional, Canis lupus familiaris, Cardiac atrium; procedure, shortened: as §1
[20] = system: Canis familiaris; assay: The change in mean arterial blood pressure was determined after 1 mg/kg iv administration; assay type: functional, Canis lupus familiaris; procedure, shortened: as §4
[21] = system: Canis familiaris; assay: The change in mean arterial blood pressure was determined after 1 mg/kg iv administration with 0.5 mg/kg, iv propranolol; assay type: functional, Canis lupus familiaris; procedure, shortened: as §4
[22] = system: Canis familiaris; assay: The stroke volume was determined after 1.0 mg/kg administration with 20 mg/kg pentobarbital in the dog heart-lung preparation; assay type: functional, Canis lupus familiaris; procedure, shortened: as §1
[23] = system: Canis familiaris; assay: Stroke work was determined after 1.0 mg/kg administration with 20 mg/kg pentobarbital in the dog heart-lung preparation; assay type: functional, Canis lupus familiaris; procedure, shortened: as §1
[24] = system: Canis familiaris; assay: The change in stroke volume after 10 min of 1.0 ug/kg administration in the dog heart-lung preparation; assay type: functional, Canis lupus familiaris; procedure, shortened: as §3
[25] = system: Canis familiaris; assay: The change in stroke volume after 10 min of 3.0 ug/kg administration in the dog heart-lung preparation; assay type: functional, Canis lupus familiaris; procedure, shortened: as §3
[26] = system: Canis familiaris; assay: The change in stroke volume was determined after 10 min of 0.3 ug/kg administration in the dog heart-lung preparation; assay type: functional, Canis lupus familiaris; procedure, shortened: as §3
[27] = system: Canis familiaris; assay: The change in stroke volume was determined after 10 min of 1.0 ug/kg administration in the dog heart-lung preparation; assay type: functional, Canis lupus familiaris; procedure, shortened: as §3
[28] = system: Canis familiaris; assay: The change in stroke volume was determined after 10 min of 3.0 ug/kg administration in the dog heart-lung preparation; assay type: functional, Canis lupus familiaris; procedure, shortened: as §3
[29] = system: Canis familiaris; assay: Pharmacological activity for Blood pressure, -20% in anesthetized dog was determined after intravenous administration; assay type: functional, Canis lupus familiaris
Procedure, shortened: (§5)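 Anesthetized dogs; contractile force recorded by a left-ventricular Walton-Brodie strain gauge arch, heart rate from lead II EKG, plus blood pressure. Stabilized at least 30 min, then at least three iv doses given, one compound per animal, with return to basal between doses. Doses for +30% force, +15% rate and −20% BP were extrapolated from dose-response curves; geometric mean where repeated.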

[30] = system: Canis familiaris; assay: Pharmacological activity for heart rate +15% in anesthetized dog was determined after intravenous administration; assay type: functional, Canis lupus familiaris; procedure, shortened: as §5
[31] = system: Canis familiaris; assay: Pharmacological activity for Contractile force, +30% in anesthetized dog was determined after intravenous administration; assay type: functional, Canis lupus familiaris; procedure, shortened: as §5

**Q.** Which results are given for `COc1ccc(C(=O)c2[nH]c(O)nc2C)cc1`?
**A.** Heart rate [1]: 151 beats min-1; Cardiac contractile force [2]: 88 g; Cardiac output [3]: 1053 mL/min; Change [4]: 46 mL/min; Change [5]: 4%; Change [6]: 22% and 14%; Change [7]: 35% and 23%; Change [8]: 41% and 28%; Change [9]: -1.6 mmHg; Change [10]: -49%; Change [11]: -43%; Change [12]: -1.1 mmHg; Change [13]: 179%; Change [14]: 144%; Change [15]: 127%; Change [16]: 62% and 88%; Change [17]: 96.7% and 121%; Change [18]: 129 g; Left atrial pressure [19]: 2.6 mmHg; Change [20]: -27%; Change [21]: -33%; Stroke volume [22]: 7 mL; Stroke work [23]: 7.7 g; Change [24]: -16%; Change [25]: -18%; Change [26]: -0.7% and -10%; Change [27]: -1.1 mL; Change [28]: -1.2 mL; Equieffective dose [29]: 0.65 mg/kg; Equieffective dose [30]: 0.4 mg/kg; Equieffective dose [31]: 0.16 mg/kg
